Reference: ChEMBL document CHEMBL4196144, “Minor Nortriterpenoids from the Twigs and Leaves of Rhododendron latoucheae” (J Nat Prod, 2018)

Tests used:
Human alphaherpesvirus 1 = assay: Antiviral activity against HSV1 F VR 733 infected in African green monkey Vero cells assessed as inhibition of virus-induced cytopathic effect; type: functional, organism-based; conditions: Human alphaherpesvirus 1, Strain F ATCC VR 733, Vero
[1] = Cytotoxicity against African green monkey Vero cells measured after 48 hrs; type: cell-based; conditions: chlorocebus sabaeus, read-out: TC50
How it was run: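 TC50 is the concentration that inhibits Vero cell growth by 50%. It is used with the antiviral IC50 to give a selectivity index (TC50/IC50).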

[2] = Selectivity index, ratio of TC50 for African green monkey Vero cells to IC50 for HSV1 strain F VR 733 infected in African green monkey Vero cells; type: toxicity; conditions: read-out: Selectivity Index
How it was run: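 Calculated as TC50/IC50 in Vero cells. TC50 is the cytotoxic concentration that inhibits Vero cell growth by 50%. No SI was assigned where it could not be determined under the test conditions.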

Influenza A virus = assay: Antiviral activity against Influenza A virus A/95-359 infected in MDCK cells assessed as inhibition of virus-induced cytopathic effect; type: functional, organism-based; conditions: A/95-359, MDCK
How it was run: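 MDCK cells; IC50 given as the mean of three independent determinations.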

[3] = Cytotoxicity against MDCK cells measured after 48 hrs; type: cell-based, Canis lupus familiaris; conditions: dog, read-out: TC50
How it was run: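 TC50 is the concentration that inhibits MDCK cell growth by 50%, reported as the mean of three independent determinations. It is paired with the anti-influenza A IC50 to give a selectivity index (TC50/IC50).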

[4] = Selectivity index, ratio of TC50 for MDCK cells to IC50 for Influenza A virus A/95-359 infected in MDCK cells; type: toxicity, cell-based; conditions: dog, read-out: Selectivity Index
How it was run: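 Ratio of TC50 to IC50, both in MDCK cells. TC50 is the concentration that inhibits MDCK cell growth by 50%. Values are means of three independent determinations. No SI was assigned where it could not be determined under the test conditions.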

In the case of CC1=C2C3=CC[C@@H]4[C@@]5(C)C[C@@H](O)[C@@H](O)[C@@](C)(CO)[C@@H]5CC[C@@]4(C)[C@]3(C)CC[C@@]23CC[C@]1(C)OO3, the IC50 (Human alphaherpesvirus 1) is reported as 6.41 µM, the CC50 at 48 h [1] is reported as 23.1 µM and the selectivity ratio [2] is reported as 3.6. For the same compound, the IC50 (Influenza A virus) was over 33.3 µM and the CC50 at 48 h [3] was 57.7 µM.

In the case of CC(=O)CCC1=C(C(C)=O)C2=CC[C@@H]3[C@@]4(C)C[C@@H](O)[C@@H](O)[C@](C)(CO)[C@@H]4CC[C@@]3(C)[C@]2(C)CC1, the IC50 (Human alphaherpesvirus 1) is reported as over 33.3 µM, the CC50 at 48 h [1] is reported as 69.3 µM and the IC50 (Influenza A virus) is reported as over 33.3 µM. The CC50 at 48 h [3] was over 100 µM.

For Cc1ccc2c(c1C)C1=CC[C@@H]3[C@@]4(C)C[C@@H](O)[C@H](O)[C@@](C)(CO)[C@@H]4CC[C@@]3(C)[C@]1(C)CC2, the IC50 (Human alphaherpesvirus 1) was 0.41 µM, the CC50 at 48 h [1] was 1.78 µM and the selectivity ratio [2] was 4.3. For the same compound, the IC50 (Influenza A virus) was 1.23 µM, the CC50 at 48 h [3] was 3.7 µM and the selectivity ratio [4] was 3.

CC1=C2C3=CC[C@@H]4[C@@]5(C)CC[C@@H](O)[C@](C)(CO)[C@@H]5CC[C@@]4(C)[C@]3(C)CC[C@]23CC[C@@]1(C)OO3 gave an IC50 (Human alphaherpesvirus 1) of over 11.1 µM, a CC50 at 48 h [1] of 33.3 µM and an IC50 (Influenza A virus) of over 11.1 µM. For the same compound, the CC50 at 48 h [3] was 19.2 µM.

With CC1=C2C3=CC[C@@H]4[C@@]5(C)CC[C@@H](O)[C@@](C)(CO)[C@@H]5CC[C@@]4(C)[C@]3(C)CC[C@@]23CC[C@]1(C)OO3 the IC50 (Human alphaherpesvirus 1) was over 11.1 µM, the CC50 at 48 h [1] was 57.7 µM and the IC50 (Influenza A virus) was over 11.1 µM. For the same compound, the CC50 at 48 h [3] was 19.2 µM.

Work on Cc1ccc2c(c1C)C1=CC[C@@H]3[C@@]4(C)[C@H](O)[C@@H](O)[C@@H](O)[C@@](C)(CO)[C@@H]4CC[C@@]3(C)[C@]1(C)CC2 yielded an IC50 (Human alphaherpesvirus 1) of over 0.41 µM, a CC50 at 48 h [1] of 1.78 µM and an IC50 (Influenza A virus) of over 1.23 µM. It also gave a CC50 at 48 h [3] of 2.57 µM.

Cc1ccc2c(c1C)C1=CC[C@@H]3[C@@]4(C)CC[C@@H](O)[C@](C)(CO)[C@@H]4CC[C@@]3(C)[C@]1(C)CC2 gave an IC50 (Human alphaherpesvirus 1) of over 1.23 µM, a CC50 at 48 h [1] of 5.34 µM and an IC50 (Influenza A virus) of over 11.1 µM. For the same compound, the CC50 at 48 h [3] was 19.2 µM.

Cc1ccc2c(c1C)C1=CC[C@@H]3[C@@]4(C)C[C@@H](O)[C@@H](O)[C@](C)(CO)[C@@H]4CC[C@@]3(C)[C@]1(C)CC2 gave an IC50 (Human alphaherpesvirus 1) of over 1.23 µM, a CC50 at 48 h [1] of 3.7 µM and an IC50 (Influenza A virus) of over 3.7 µM. For the same compound, the CC50 at 48 h [3] was 7.7 µM.

In the case of Cc1ccc2c(c1C)C1=CC[C@@H]3[C@@]4(C)[C@H](O)C[C@@H](O)[C@](C)(CO)[C@@H]4CC[C@@]3(C)[C@]1(C)CC2, the IC50 (Human alphaherpesvirus 1) is reported as over 3.7 µM, the CC50 at 48 h [1] is reported as 11.1 µM and the IC50 (Influenza A virus) is reported as over 3.7 µM. For the same compound, the CC50 at 48 h [3] was 16 µM.

With Nc1nc2c(ncn2COCCO)c(=O)[nH]1 [ACYCLOVIR] the IC50 (Human alphaherpesvirus 1) was 0.41 µM, the CC50 at 48 h [1] was over 100 µM and the selectivity ratio [2] was over 244.

For CCOC(=O)C1=C[C@@H](OC(CC)CC)[C@H](NC(C)=O)[C@@H](N)C1 [OSELTAMIVIR], the IC50 (Influenza A virus) was 1.63 µM.
